Experimental data taken from ChEMBL document CHEMBL1129298, “Nonpeptide angiotensin II receptor antagonists: synthesis, biological activities, and structure-activity relationships of imidazole-5-carboxylic acids bearing alkyl, alkenyl, and hydroxyalkyl substituents at the 4-position and their related compounds” (J Med Chem, 1996).
Several values for one entry are separate records, joined by “and”; a condition that tells them apart may be missing. Equal entries are not always repeated. Values belong to the compound of their own block, whether it stands above or below them.

Assays:
[1] = molecular target: T1, Type-1 angiotensin II receptor (Bos taurus, UniProt P25104); test: In vitro for inhibition of [125I]-angiotensin II (0.1 nM) binding to angiotensin II receptor type 1 in membrane fractions of bovine adrenal cortex; assay type: tissue-based
T1 sequence (P25104 whole entry): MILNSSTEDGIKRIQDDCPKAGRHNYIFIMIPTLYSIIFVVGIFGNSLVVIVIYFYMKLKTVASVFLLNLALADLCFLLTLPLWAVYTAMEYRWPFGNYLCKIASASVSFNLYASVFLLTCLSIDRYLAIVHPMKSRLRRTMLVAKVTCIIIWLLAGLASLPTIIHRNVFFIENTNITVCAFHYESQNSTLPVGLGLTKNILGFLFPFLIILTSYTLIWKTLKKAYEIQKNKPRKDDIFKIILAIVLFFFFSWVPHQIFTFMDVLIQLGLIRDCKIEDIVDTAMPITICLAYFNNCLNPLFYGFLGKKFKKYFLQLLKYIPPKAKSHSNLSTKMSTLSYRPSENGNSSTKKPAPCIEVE

[2] = molecular target: Angiotensin II receptor (Rattus norvegicus) (UniProt P29089+P25095+P35351); test: In vivo inhibitory activity against angiotensin II induced pressor response in anesthetized normotensive rats; assay type: functional, organism-based
Summary of the method: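 Male Wistar-Imamichi rats (300–400 g) under inactin (100 mg/kg ip), with femoral arterial and venous cannulae. AII 50 ng/kg iv every 10 min until responses were constant. Compound in DMSO was then given iv and AII re-injected 2 min later.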

Rattus norvegicus [3] = test: Inhibitory activity against AII-Induced Pressor response at 1 mg/kg at 1 hr; assay type: functional
Summary of the method: (§1)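 Male Wistar-Imamichi rats (300–400 g) cannulated under pentobarbital (50 mg/kg ip), fasted 24 h, tested conscious the next day. AII 50 ng/kg iv was repeated until constant, then compound in 50% aqueous DMF given orally. AII was repeated over 8 h, and mean blood pressure response inhibition (%) was recorded at 1, 3, 6 h. n = 3–5.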

Rattus norvegicus [4] = test: Inhibitory activity against AII-Induced Pressor response at 1 mg/kg at 3 hour; assay type: functional; summary of the method: as §1
Rattus norvegicus [5] = test: Inhibitory activity against AII-Induced Pressor response at 1 mg/kg at 6 hour; assay type: functional; settings: for inhibition in vivo at 1 mg/kg: Rattus norvegicus, 6 h; summary of the method: as §1
Rattus norvegicus [6] = test: Inhibitory activity against AII-Induced Pressor response at 0.3 mg/Kg at 1 hr; assay type: functional; summary of the method: as §1
Rattus norvegicus [7] = test: Inhibitory activity against AII-Induced Pressor response at 0.3 mg/Kg at 3 hour; assay type: functional; summary of the method: as §1
Rattus norvegicus [8] = test: Inhibitory activity against AII-Induced Pressor response at 0.3 mg/Kg at 6 hour; assay type: functional; summary of the method: as §1
Rattus norvegicus [9] = test: Inhibitory activity against AII-Induced Pressor response at 1 mg/Kg at 1 hr; assay type: functional; summary of the method: as §1
Rattus norvegicus [10] = test: Inhibitory activity against AII-Induced Pressor response at 1 mg/Kg at 3 hour; assay type: functional; summary of the method: as §1
Rattus norvegicus [11] = test: Inhibitory activity against AII-Induced Pressor response at 1 mg/Kg at 6 hour; assay type: functional; summary of the method: as §1
Rattus norvegicus [12] = test: Inhibitory activity against AII-Induced Pressor response at 10 mg/Kg at 3 hour; assay type: functional; summary of the method: as §1
Rattus norvegicus [13] = test: Inhibitory activity against AII-Induced Pressor response at 10 mg/Kg at 6 hour; assay type: functional; summary of the method: as §1
Rattus norvegicus [14] = test: Inhibitory activity against AII-Induced Pressor response at 3 mg/Kg at 1 hr; assay type: functional; summary of the method: as §1
Rattus norvegicus [15] = test: Inhibitory activity against AII-Induced Pressor response at 3 mg/Kg at 3 hour; assay type: functional; summary of the method: as §1
Rattus norvegicus [16] = test: Inhibitory activity against AII-Induced Pressor response at 3 mg/Kg at 6 hour; assay type: functional; summary of the method: as §1
Rattus norvegicus [17] = test: Inhibitory activity against AII-Induced Pressor response at 10 mg/Kg at 1 hr; assay type: functional; summary of the method: as §1
Rattus norvegicus [18] = test: Inhibitory activity against AII-Induced Pressor response at 0.3 mg/Kg at 3 hr; assay type: functional; summary of the method: as §1

SMILES: C=C(C)c1nc(CCC)n(Cc2ccc(-c3ccccc3C(=O)O)cc2)c1C(=O)O
IC50 [1]: 270 nM
ID50 [2]: 0.37 mg/kg

SMILES: CCCc1nc(C(C)(C)O)c(C(=O)O)n1Cc1ccc(-c2ccccc2C(=O)OCOC(=O)C(C)(C)C)cc1
inhibition in vivo at 1 mg/kg (Rattus norvegicus [3]): 20%
inhibition in vivo at 1 mg/kg (Rattus norvegicus [4]; Rattus norvegicus, 3 h): 35%
inhibition in vivo at 1 mg/kg (Rattus norvegicus [5]): 40%

SMILES: CCCc1ncc(C(=O)O)n1Cc1ccc(-c2ccccc2C(=O)O)cc1
IC50 [1]: 60 nM
ID50 [2]: 0.22 mg/kg

SMILES: CCCc1nc(CC)c(C(=O)O)n1Cc1ccc(-c2ccccc2C(=O)O)cc1
IC50 [1]: 100 nM
ID50 [2]: 0.27 mg/kg

SMILES: CCCc1nc(CO)c(C(=O)O)n1Cc1ccc(-c2ccccc2C(=O)O)cc1
ID50 [2]: 0.069 mg/kg

SMILES: CCCc1nc(C)c(C(=O)O)n1Cc1ccc(-c2ccccc2C(=O)O)cc1
IC50 [1]: 110 nM
ID50 [2]: 0.096 mg/kg

SMILES: CCCc1nc(C(=O)O)c(CO)n1Cc1ccc(-c2ccccc2C(=O)O)cc1
ID50 [2]: 8.8 mg/kg

SMILES: CCCc1nc(C(C)O)c(C(=O)O)n1Cc1ccc(-c2ccccc2C(=O)O)cc1 (stereo not given)
IC50 [1]: 28 nM
ID50 [2]: 0.062 mg/kg

SMILES: CCCc1nc(C(C)(C)O)c(C(=O)OCOC(=O)C(C)(C)C)n1Cc1ccc(-c2ccccc2C(=O)O)cc1
inhibition in vivo at 1 mg/kg (Rattus norvegicus [3]): 52%
Inhibition (Rattus norvegicus [4]; 1 mg/kg): 61% and 85%
inhibition in vivo at 1 mg/kg (Rattus norvegicus [5]): 75%
Inhibition (Rattus norvegicus [5]; dose 3 mg/kg, in the assay text read “3 mg/kg” for “1 mg/kg”): 87%
inhibition in vivo at 3 mg/kg (Rattus norvegicus [14]): 85%
inhibition in vivo at 0.3 mg/kg (Rattus norvegicus [6]): 43%
inhibition in vivo at 0.3 mg/kg (Rattus norvegicus [18]): 32%

SMILES: CCCc1nc(CO)c(C(=O)OCC)n1Cc1ccc(-c2ccccc2C(=O)O)cc1
ID50 [2]: 1.5 mg/kg

The next lines start with results.

IC50 [1]: 51 nM
ID50 [2]: 0.074 mg/kg
SMILES: CCCc1nc(C(C)(O)CC)c(C(=O)O)n1Cc1ccc(-c2ccccc2C(=O)O)cc1 (stereo not given)

IC50 [1]: 9.5 nM
SMILES: CCCCc1nc(C(C)(C)O)c(C(=O)O)n1Cc1ccc(-c2ccccc2-c2nnn[nH]2)cc1

IC50 [1]: 8.1 nM
ID50 [2]: 0.0079 mg/kg
SMILES: CCCc1nc(C(C)(C)O)c(C(=O)O)n1Cc1ccc(-c2ccccc2-c2nnn[nH]2)cc1 [OLMESARTAN]
inhibition in vivo at 0.3 mg/kg (Rattus norvegicus [6]): 83%
inhibition in vivo at 0.3 mg/kg (Rattus norvegicus [7]): 77%
inhibition in vivo at 0.3 mg/kg (Rattus norvegicus [8]): 78%
inhibition in vivo at 1 mg/kg (Rattus norvegicus [9]): 98%
inhibition in vivo at 1 mg/kg (Rattus norvegicus [10]): 98%
inhibition in vivo at 1 mg/kg (Rattus norvegicus [11]): 93%

ID50 [2]: 0.3 mg/kg
SMILES: CCCCc1nc(Cl)c(CO)n1Cc1ccc(-c2ccccc2-c2nnn[nH]2)cc1 [LOSARTAN]
inhibition in vivo at 10 mg/kg (Rattus norvegicus [12]): 77%
inhibition in vivo at 10 mg/kg (Rattus norvegicus [13]): 85%
inhibition in vivo at 3 mg/kg (Rattus norvegicus [14]): 38%
inhibition in vivo at 3 mg/kg (Rattus norvegicus [15]): 35%
inhibition in vivo at 3 mg/kg (Rattus norvegicus [16]): 65%
inhibition in vivo at 1 mg/kg (Rattus norvegicus [9]): 12%
inhibition in vivo at 1 mg/kg (Rattus norvegicus [10]): 12%
inhibition in vivo at 1 mg/kg (Rattus norvegicus [11]): 32%
inhibition in vivo at 10 mg/kg (Rattus norvegicus [17]): 69%

IC50 [1]: 4.9 nM
SMILES: CCCc1nc(C(C)O)c(C(=O)O)n1Cc1ccc(-c2ccccc2-c2nnn[nH]2)cc1 (stereo not given)

IC50 [1]: 600 nM
ID50 [2]: 1.2 mg/kg
SMILES: CCCc1nc(C(C)(C)O)c(C(=O)OCC)n1Cc1ccc(-c2ccccc2C(=O)O)cc1
inhibition in vivo at 10 mg/kg (Rattus norvegicus [12]): 70%
inhibition in vivo at 10 mg/kg (Rattus norvegicus [13]): 75%
inhibition in vivo at 3 mg/kg (Rattus norvegicus [14]): 26%
inhibition in vivo at 3 mg/kg (Rattus norvegicus [15]): 28%
inhibition in vivo at 3 mg/kg (Rattus norvegicus [16]): 25%
inhibition in vivo at 10 mg/kg (Rattus norvegicus [17]): 40%

IC50 [1]: 12 nM
SMILES: CCCc1nc(CC)c(C(=O)O)n1Cc1ccc(-c2ccccc2-c2nnn[nH]2)cc1

ID50 [2]: 0.017 mg/kg
SMILES: CCCCc1nc(C(C)(C)O)c(C(=O)O)n1Cc1ccc(-c2ccccc2-c2nn[nH]n2)cc1

IC50 [1]: 110 nM
ID50 [2]: 0.11 mg/kg
SMILES: CCCc1nc(C(O)(CC)CC)c(C(=O)O)n1Cc1ccc(-c2ccccc2C(=O)O)cc1

ID50 [2]: 2.4 mg/kg
SMILES: CCCc1nc(C(=O)O)cn1Cc1ccc(-c2ccccc2-c2nn[nH]n2)cc1

ID50 [2]: 0.019 mg/kg
SMILES: CCc1nc(C(C)(C)O)c(C(=O)O)n1Cc1ccc(-c2ccccc2-c2nn[nH]n2)cc1

ID50 [2]: 0.0062 mg/kg
SMILES: CCCc1nc(CO)c(C(=O)O)n1Cc1ccc(-c2ccccc2-c2nn[nH]n2)cc1
inhibition in vivo at 0.3 mg/kg (Rattus norvegicus [6]): 76%
inhibition in vivo at 0.3 mg/kg (Rattus norvegicus [7]): 75%
inhibition in vivo at 0.3 mg/kg (Rattus norvegicus [8]): 65%

IC50 [1]: 6.9 nM
SMILES: CCCc1nc(CO)c(C(=O)O)n1Cc1ccc(-c2ccccc2-c2nnn[nH]2)cc1

ID50 [2]: 0.014 mg/kg
SMILES: CCCc1nc(C(C)C)c(C(=O)O)n1Cc1ccc(-c2ccccc2-c2nn[nH]n2)cc1
